Reference: ChEMBL document CHEMBL2057169, “Discovery of novel tricyclic compounds as squalene synthase inhibitors” (Bioorg Med Chem, 2012)

Tests used:
Rattus norvegicus = assay: Inhibition of cholesterol synthesis in Wistar rat liver assessed as reduction of [14C]-cholesterol level at 3 mg/kg, po administered as single dose measured after 1 hr by liquid scintillation counting; assay type: functional
In short: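 Male Wistar rats, 6 weeks old, n = 4-6, dosed orally at 3 mg/kg in 0.5% methylcellulose, with equimolar NaOH or NaHCO3 added; vehicle-only controls. At 1 h, [14C]mevalonic acid (5 µCi/5 ml/kg) was given ip, and rats were killed 1 h later.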

Squalene synthase = target: T1, Squalene synthase (Rattus norvegicus, UniProt Q02769); assay: Inhibition of squalene synthase in rat hepatic cells; assay type: cell-based
T1 sequence (Q02769 whole entry): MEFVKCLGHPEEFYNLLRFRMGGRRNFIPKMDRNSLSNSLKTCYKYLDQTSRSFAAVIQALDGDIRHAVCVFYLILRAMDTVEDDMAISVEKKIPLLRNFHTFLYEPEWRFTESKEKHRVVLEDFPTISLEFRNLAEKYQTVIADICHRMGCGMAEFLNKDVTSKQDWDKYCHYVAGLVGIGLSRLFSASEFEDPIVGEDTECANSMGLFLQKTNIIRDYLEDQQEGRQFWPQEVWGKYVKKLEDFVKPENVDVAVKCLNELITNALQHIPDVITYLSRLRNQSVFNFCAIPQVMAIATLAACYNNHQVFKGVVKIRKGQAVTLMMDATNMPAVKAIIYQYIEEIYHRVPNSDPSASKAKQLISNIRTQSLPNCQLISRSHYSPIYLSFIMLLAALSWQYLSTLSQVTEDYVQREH

Hepatocyte = assay: Inhibition of cholesterol synthesis in rat hepatocytes assessed as formation of cholesterol using [14C]mevalonolactone as substrate after 1 hr by radioactivity assay; assay type: functional, cell-based
In short: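 Rat hepatocytes isolated by two-step portal-vein perfusion (EGTA buffer, then 0.05% collagenase). Cells were kept if viability was over 80% by trypan blue and seeded at 10^6 cells/well in DMEM with 10% LPDS. Next day they got 5% LPDS medium with inhibitor at 0–3000 nM for 1 h at 37 °C, then [14C]mevalonolactone for 1 h. Lysates were saponified, [14C]cholesterol corrected by [3H]cholesterol recovery and BCA protein, and % inhibition taken versus 0 nM wells. Triplicate wells; three experiments.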

marmosets [1] = assay: Lipid lowering effect in marmosets assessed as reduction in plasma HDL-cholesterol level at 100 mg/kg, po administered once daily for 7 days; assay type: functional; details: Callitrichinae sp., in Callithrix jacchus, 168 h
In short: (§1)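 Common marmosets, n = 8 per group, matched for body weight and plasma lipids. They were dosed orally at 100 mg/kg in 0.5% methylcellulose (5 ml/kg) once daily for 7 days. Nonfasted blood was drawn before dosing and the morning after the last dose. HDL was precipitated, then its cholesterol assayed enzymatically; non-HDL = total minus HDL cholesterol. Change was expressed relative to pre-values.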

marmosets [2] = assay: Lipid lowering effect in marmosets assessed as reduction in plasma non HDL-cholesterol level at 100 mg/kg, po administered once daily for 7 days; assay type: functional; details: Callitrichinae sp., in Callithrix jacchus, 168 h; in short: as §1
marmosets [3] = assay: Lipid lowering effect in marmosets assessed as reduction in plasma triglyceride level at 100 mg/kg, po administered once daily for 7 days; assay type: functional; details: Callitrichinae sp., in Callithrix jacchus, 168 h; in short: as §1
marmosets [4] = assay: Lipid lowering effect in marmosets assessed as reduction in plasma total cholesterol level at 100 mg/kg, po administered once daily for 7 days; assay type: functional; details: Callitrichinae sp., in Callithrix jacchus, 168 h; in short: as §1

COc1cccc([C@H]2O[C@H](CCn3nnc(CC(=O)O)n3)c3cccn3-c3ccc(Cl)cc32)c1OC
inhibition in vivo at 3 mg/kg (Rattus norvegicus): 86% | IC50 (Squalene synthase): 1.1 nM | IC50 (Hepatocyte): 36 nM | inhibition in vivo at 100 mg/kg (marmosets [1]): 6% | inhibition in vivo at 100 mg/kg (marmosets [2]): 21% | inhibition in vivo at 100 mg/kg (marmosets [3]): 12% | inhibition in vivo at 100 mg/kg (marmosets [4]): 14%
